ChEMBL document CHEMBL1123628, “Streptonigrin and lavendamycin partial structures. Probes for the minimum, potent pharmacophore of streptonigrin, lavendamycin, and synthetic quinoline-5,8-diones” (J Med Chem, 1987)
Values after ≈ are worked out from the molar mass of the structure shown.

What was measured:
B16 [1] = test: Cytotoxic activity against mouse melanoma cell culture(B-16); type: functional, cell-based
Summary of the method: (§1)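 10^4 B16 or L-1210 (ATCC 219) cells were seeded per well in DMEM with 5% bovine serum and grown 48 h at 37 °C under 5% CO2. Agents from 10 mg/mL stocks in 95% ethanol or DMSO were added as 2× medium, then 48 h more. L-1210 cells were dispersed by pipetting; B16 were detached with 0.01% trypsin/0.1% EDTA for 5 min at 37 °C. Cells were counted by hemocytometer or Coulter counter, and the dose halving the count versus untreated controls was read from the count–concentration plot.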

CCRF-CEM [2] = test: Cytotoxic activity against human lymphoblastic leukemia cell culture (CCRF-CEM); type: functional, cell-based
Candida albicans = test: Antimicrobial activity was determined against Candida albicans ATCC 10231; type: functional
Summary of the method: (§2)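 MICs (µg/mL) were determined by agar dilution/streak against S. aureus ATCC 13709, E. coli ATCC 9637, S. gallinarum ATCC 9184, K. pneumoniae ATCC 10031, M. smegmatis ATCC 607, P. aeruginosa ATCC 27853 and C. albicans ATCC 10231.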

Escherichia coli = test: Antimicrobial activity was determined against Escherichia coli ATCC 9637; type: functional; summary of the method: as §2
[3] = tested on: Epidermoid carcinoma cell line; test: Cytotoxic activity against human epidermoid carcinoma of the nasopharynx (9KB); type: functional, cell-based
Summary of the method: (§3)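 P388 (9PS, NCI-supplied line) and 9KB IC50s (µg/mL) followed NCI cell culture protocols. Samples were run in duplicate, and growth was compared with untreated controls. IC50 was extrapolated from a least-squares fit of the dose–response curve.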

L1210 [4] = test: Cytotoxic activity against mouse lymphoblastic leukemia cell culture (L-1210); type: functional, cell-based; summary of the method: as §1
[5] = tested on: Mycolicibacterium smegmatis; test: Antimicrobial activity was determined against Mycobacterium smegmatis ATCC 607; type: functional; summary of the method: as §2
P388 [6] = test: Cytotoxic activity against P388 mouse leukemia cell culture (9PS(P388)); type: functional, cell-based; summary of the method: as §3
Pseudomonas aeruginosa = test: Antimicrobial activity was determined against Pseudomonas aeruginosa ATCC 27853 cells; type: functional; summary of the method: as §2
[7] = tested on: Salmonella enterica subsp. enterica serovar Gallinarum; test: Antimicrobial activity was determined against Salmonella gallinarum ATCC 9184; type: functional; summary of the method: as §2
Staphylococcus aureus = test: Antimicrobial activity was determined against Staphylococcus aureus ATCC 13709; type: functional; summary of the method: as §2
Klebsiella pneumoniae = test: Antimicrobial activity was determined against Klebsiella pneumoniae ATCC 10031; type: functional; summary of the method: as §2
B16 [8] = test: Cytotoxicity against mouse melanoma cell culture(B-16); type: functional, cell-based; summary of the method: as §1
CCRF-CEM [9] = test: Cytotoxicity against human lymphoblastic leukemia cell culture (CCRF-CEM); type: functional, cell-based
[10] = tested on: Epidermoid carcinoma cell line; test: Cytotoxicity against human epidermoid carcinoma of the nasopharynx (9KB); type: functional, cell-based; summary of the method: as §3
L1210 [11] = test: Cytotoxicity against mouse lymphoblastic leukemia cell culture (L-1210); type: functional, cell-based; summary of the method: as §1
P388 [12] = test: Cytotoxicity against P388 mouse leukemia cell culture (9PS(P388)); type: functional, cell-based; summary of the method: as §3

Row | Structure (SMILES) | IC50 (B16 [1]) [µg/mL] | IC50 (CCRF-CEM [2]) [µg/mL] | MIC (Candida albicans) [µg/mL] | MIC (Escherichia coli) [µg/mL] | IC50 [3] [µg/mL] | IC50 (L1210 [4]) [µg/mL] | MIC [5] [µg/mL] | IC50 (P388 [6]) [µg/mL] | MIC (Pseudomonas aeruginosa) [µg/mL] | MIC [7] [µg/mL] | MIC (Staphylococcus aureus) [µg/mL] | MIC (Klebsiella pneumoniae) [µg/mL] | IC50 (B16 [8]) [µg/mL] | IC50 (CCRF-CEM [9]) [µg/mL] | IC50 [10] [µg/mL] | IC50 (L1210 [11]) [µg/mL] | IC50 (P388 [12]) [µg/mL]
1 | COC1=C(N)C(=O)c2nc(-c3ccccn3)ccc2C1=O | 0.45 (≈ 1.6 µM) | 0.5 (≈ 1.78 µM) | 3.12 (≈ 11.1 µM) | > 100 | 0.33 (≈ 1.17 µM) | 0.3 (≈ 1.07 µM) | 1.56 (≈ 5.55 µM) | 0.034 (≈ 0.121 µM) | > 100 | > 100 | 1.56 (≈ 5.55 µM) | 25 (≈ 88.9 µM) |  |  |  |  | 
2 | COC(=O)c1nc(C(C)=O)c2[nH]c3ccccc3c2c1C | > 25 |  | > 50 | > 50 |  | > 25 | > 50 |  | > 50 | > 50 | > 50 | > 50 |  |  |  |  | 
3 | COC(=O)c1[nH]c(C(=O)OC)c(C)c2c3ccccc3nc1-2 | > 25 | 16.8 (≈ 56.3 µM) | > 50 | > 50 |  | > 25 | > 50 |  | > 50 | > 50 | > 50 | > 50 |  |  |  |  | 
4 | COC(=O)c1nc(-c2ccc3c(n2)C(=O)C(=N)C(OC)=C3O)c(N)c(-c2ccc(OC)c(OC)c2O)c1C |  |  | > 100 | > 100 |  |  | > 100 |  | > 100 | > 100 | > 100 | > 100 | 1.5 (≈ 2.88 µM) | 0.017 (≈ 0.0327 µM) | 0.53 (≈ 1.02 µM) | 3.1 (≈ 5.96 µM) | 0.26 (≈ 0.5 µM)
5 | NC1=CC(=O)c2ccc(-c3cc(C(=O)O)ccc3N)nc2C1=O | > 20 | 14.6 (≈ 47.2 µM) | > 50 | > 50 | > 10 | > 20 | > 50 | 5 (≈ 16.2 µM) | > 50 | > 50 | > 50 | > 50 |  |  |  |  | 
6 | COC(=O)c1[nH]c(-c2ccc3c(n2)C(=O)C(=N)C=C3O)c2nc3ccccc3c-2c1C |  |  |  |  |  |  |  |  |  |  |  |  | 3.1 (≈ 7.52 µM) |  |  | 2.2 (≈ 5.33 µM) | 
7 | NC1=CC(=O)c2ccc(-c3ccccn3)nc2C1=O | 0.26 (≈ 1.03 µM) | 0.09 (≈ 0.358 µM) | 50 (≈ 199 µM) | > 100 | 0.1 (≈ 0.398 µM) | 0.42 (≈ 1.67 µM) | 0.78 (≈ 3.1 µM) | 0.0023 (≈ 0.00915 µM) | > 100 | 100 (≈ 398 µM) | 3.12 (≈ 12.4 µM) | 100 (≈ 398 µM) |  |  |  |  | 
8 | COC1=C(N)C(=O)c2ncccc2C1=O | 1.2 (≈ 5.88 µM) | 0.2 (≈ 0.98 µM) | 50 (≈ 245 µM) | > 50 | 1.9 (≈ 9.31 µM) | 1 (≈ 4.9 µM) | 50 (≈ 245 µM) | 0.22 (≈ 1.08 µM) | > 100 | > 50 | 6.25 (≈ 30.6 µM) | 50 (≈ 245 µM) |  |  |  |  | 
9 | COC(=O)c1ccc(N)c(-c2ccc3c(n2)C(=O)C(=N)C=C3O)c1 | 0.4 (≈ 1.24 µM) | 0.4 (≈ 1.24 µM) | > 50 | > 50 | 2.7 (≈ 8.35 µM) | 0.6 (≈ 1.86 µM) | > 50 | 0.2 (≈ 0.619 µM) | > 50 | > 50 | > 50 | > 50 |  |  |  |  | 
10 | COC(=O)c1nc(C(=O)OC)c(N)c(-c2ccc(OC)c(OC)c2O)c1C | > 20 |  | > 50 | > 50 | > 10 | > 20 | > 50 | > 10 | > 50 | > 50 | > 50 | > 50 |  |  |  |  | 
11 | NC1=CC(=O)c2ccc(-c3cccc(C(=O)O)n3)nc2C1=O |  |  | > 50 | > 50 |  |  | > 50 |  | > 50 | > 50 | > 50 | > 50 | > 20 | 2.1 (≈ 7.11 µM) | > 10 | > 20 | > 10
12 | COC(=O)c1cccc(-c2ccc3c(n2)C(=O)C(=N)C=C3O)n1 | 0.9 (≈ 2.91 µM) | 0.1 (≈ 0.323 µM) | > 50 | > 50 | 0.17 (≈ 0.55 µM) | 0.4 (≈ 1.29 µM) | 6.25 (≈ 20.2 µM) | 3.9 (≈ 12.6 µM) | > 50 | > 50 | 6.25 (≈ 20.2 µM) | 50 (≈ 162 µM) |  |  |  |  | 
13 | NC1=CC(=O)c2cccnc2C1=O | 0.4 (≈ 2.3 µM) | 0.3 (≈ 1.72 µM) | 50 (≈ 287 µM) | 50 (≈ 287 µM) | 0.74 (≈ 4.25 µM) |  | 12.5 (≈ 71.8 µM) | 0.19 (≈ 1.09 µM) | > 100 | 50 (≈ 287 µM) | 12.5 (≈ 71.8 µM) | 50 (≈ 287 µM) |  |  |  |  | 
14 | COC1=C(N)C(=O)c2nc(-c3nc(C(=O)O)c(C)c(-c4ccc(OC)c(OC)c4O)c3N)ccc2C1=O [STREPTONIGRIN] |  |  | 12.5 (≈ 24.7 µM) | 6.25 (≈ 12.3 µM) |  |  | 1.56 (≈ 3.08 µM) |  | 6.25 (≈ 12.3 µM) | 1.56 (≈ 3.08 µM) | < 0.1 | 0.1 (≈ 0.197 µM) | 0.48 (≈ 0.948 µM) | 0.00017 (≈ 0.000336 µM) | 0.0025 (≈ 0.00494 µM) | 0.61 (≈ 1.2 µM) | 0.045 (≈ 0.0889 µM)
